Source: PubChem
T cruzi repl = inhibitors of intracellular T. cruzi growth, primary screen, luminescence, NIH3T3 host cells. inhibition, % (no concentration beside the values). actives 1.4% (n = 300,000). T. cruzi beta-gal in NIH3T3, 90 h;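 active = mean inhibition across valid replicates above about 55%, limit read from the data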;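 note: signal also drops with host cell toxicity which is not excluded here; 0% = plate median of DMSO wells and 100% = zero luminescence signal; higher percent means less beta-gal luminescence so fewer parasites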
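Incubation – ≥90 h infection period, 3 h prior cell attachment · System – NIH/3T3 fibroblasts plus reporter T. cruzi · Doses – compound pinned at 50 nL/well, DMSO · Read-out basis – percent inhibition of parasite-derived β-gal signal · Signal – luminescent β-galactosidase signal after 60 min lysis · Also added – 5000 T. cruzi trypomastigotes/well · Medium – Low-serum DMEM with 2% FBS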
HSF1 inhib = HSF1 inhibitors in luciferase reporter cells, primary screen, cell-based, NIH3T3, luminescence; NIH3T3-HGL HSE-luciferase, MG132-induced, luminescence 8 h; hits give low values; activity change, negative = inhibition, % at 7.5 µM (by protocol); actives 0.77% (n = 300,000);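 active = more than half of replicate wells show activity change below -50%, luminescence cut by over half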;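 note: luciferase reports HSF-1 transcriptional activity via heat shock element; 0% = median of DMSO wells and -100% = zero luminescence signal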
Jurkat NFkB inh = inhibitors of induced NF-kB luciferase reporter, primary screen, TCR NF-kB activation inhibitor project, cell-based, luminescence, uHTS. Jurkat, PMA/ionomycin-induced NF-kB luciferase reporter. inhibition, % at 4 µM. actives 0.53% (n = 330,000); in the data active = inhibition above about 50%
HSF1 activator = HSF-1 activators, primary screen, NIH3T3-HGL cells, MG132 stress, luminescence, single point | activation, % at 9 µM | actives 1.7% (n = 300,000) | NIH3T3-HGL HSF-1 luciferase reporter, 8 h; 100% = twice DMSO control signal | AID 504408, 2011;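 active = mean replicate activation of at least 50% with a set share of replicates each reaching 50%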;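 note: 0% = median of the neutral control wells and 100% = twice that signal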
697 NFkB inh = inhibitors of PMA/ionomycin-induced NF-kB reporter, 697 cells, primary screen, B-cell NF-kB inhibitor project, cell-based, luminescence, uHTS; 697 B-cell NF-kB luciferase reporter, 16 h; inhibition, % at 4 µM; actives 0.33% (n = 330,000); AID 435022, 2010; in the data active = inhibition above about 35%
GPR7 antag = GPR7 receptor antagonists, primary screen, cell-based, fluorescence, single concentration; Neuropeptides B/W receptor type 1 (Homo sapiens), P48145; GPR7-expressing cells, fluorescence antagonist assay; inhibition, % at 4.4 µM; actives 1.1% (n = 290,000); AID 1861, 2009; in the data active = inhibition above about 16%, passing the limit was not always enough;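 note: cells stimulated with the agonist NPW; 0% = agonist with vehicle and 100% = vehicle without agonist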
Target sequence (P48145 whole entry, looked up): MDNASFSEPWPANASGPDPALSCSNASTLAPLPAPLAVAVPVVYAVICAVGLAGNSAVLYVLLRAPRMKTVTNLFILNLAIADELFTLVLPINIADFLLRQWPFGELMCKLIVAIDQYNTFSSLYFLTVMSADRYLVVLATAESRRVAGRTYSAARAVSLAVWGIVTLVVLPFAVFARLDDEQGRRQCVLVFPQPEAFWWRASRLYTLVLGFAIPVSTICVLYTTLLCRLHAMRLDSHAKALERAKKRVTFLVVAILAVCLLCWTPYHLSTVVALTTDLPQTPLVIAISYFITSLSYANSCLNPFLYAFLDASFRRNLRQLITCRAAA
Active calls of the source: *; x = no result given. In the library only some 4.8% were active in any assay of this set; here they are far more common.

SMILES	T cruzi repl	HSF1 inhib	Jurkat NFkB inh	HSF1 activator	697 NFkB inh	GPR7 antag
Cc1cccc(NC(=O)c2nc[nH]c2C(=O)Nc2cccc(C)c2)c1	-5	22	4	53*	3	-8
Cc1ccc(-c2cc(C(=O)NCCc3ccc(S(N)(=O)=O)cc3)c3ccccc3n2)cc1	-2	11	-15	21	1	4
OC1(c2ccc(OC(F)F)cc2)CSC(=Nc2cccnc2)N1Cc1ccco1 (stereo not given)	18	1	x	-1	x	20*
COc1cc(OC)cc(-c2c(C#Cc3ccsc3)c3cc(-c4ccc5c(c4)OCCO5)ccc3n2C)c1	x	x	-8	x	7	x
COc1cc(NC(=O)CN(C)S(=O)(=O)c2ccc3c(c2)CC(C)N3C(C)=O)cc(OC)c1 (stereo not given)	5	-84*	-9	-88	1	6
CC(=O)/C(=N\Nc1ccccc1Cl)Sc1cccc2cccnc12	36	131	-10	143*	-22	11
Cc1cc(C(=O)NCCC2=CCCCC2)ccc1[N+](=O)[O-]	8	39	-67	58*	-78	7
Cc1ccccc1OCCN1C(=O)c2ccccc2C1=O	-10	17	-5	20	-64	3
COc1ccccc1N1CCN(C(CNS(=O)(=O)c2ccccc2)c2ccccc2)CC1 (stereo not given)	-3	6	5	57*	-28	-13
CCN(CC)c1ccc2cc(C(N)=O)c(=N)oc2c1	5	9	-17	11	8	-2
CCOC(=O)[C@H]1[C@H]2COc3ccc(C)cc3[C@@H]2N2C(=O)c3cc(Br)ccc3NC(=O)[C@@]12C	x	x	12	x	14	x
COc1ccc(C(=O)N/N=C(\C)Cn2cnc([N+](=O)[O-])n2)cc1	56*	3	-2	-14	-1	-11
Cc1cccn2c(=O)nc(SCC(=O)N3N=C(c4cccs4)CC3c3ccc(F)cc3)nc12 (stereo not given)	67*	50	1	95*	-50	x
COCCCNc1nc(N)c([N+](=O)[O-])c(N2CCCCCC2)n1	4	4	-3	14	-3	-4
COc1ccc(CCNC(=O)c2cccc([N+](=O)[O-])c2)cc1OC	-1	-87*	22	-88	8	x
Cc1cc2c(c(C)c1CCO)C(=O)[C@H](C)C2	x	x	2	x	9	x
O=c1[nH]c(SCc2cccc(F)c2)nc2c1CCCC2	5	33	14	63*	9	0
Cc1ccc(-n2cc(CNCCc3ncc(C)[nH]3)c(-c3ccc(F)cc3)n2)cc1	35	7	-13	14	12	3
CC(C)(C)OC(=O)N/N=C\c1ccc([N+](=O)[O-])s1	57*	16	-4	12	-16	-5
COC(=O)c1ccc(Cn2c(O)c(N=NC(N)=S)c3ccccc32)o1	14	-2	-3	-7	2	-6
CC(=O)N1c2ccc(S(=O)(=O)N(C)CC(=O)Nc3ccccc3C)cc2CC1C (stereo not given)	-3	-61*	-8	-70	-1	-3
Cc1cccc(OCC(=O)NCc2ccc(F)cc2)c1	2	-3	-4	0	1	-3
Cn1cc(/C=N/Nc2ccccc2)c2ccccc21	7	5	9	14	0	8
N=c1c(S(=O)(=O)c2ccc(Cl)cc2)cc2c(=O)n3ccccc3nc2n1CCc1ccccc1	58*	0	23	3	-44	-1
COc1cc(/C=C/C(=O)c2ccc(Cl)s2)cc(OC)c1O	-53	129	8	174*	7	-7
SMILES	T cruzi repl	HSF1 inhib	Jurkat NFkB inh	HSF1 activator	697 NFkB inh	GPR7 antag
Cc1cccc(-c2noc(-c3ccccc3C(=O)NCc3ccco3)n2)c1	-4	29	-39	64*	-25	4
Cc1cc(Cn2ccnc2)c(C)cc1Cn1ccnc1	59*	-1	0	0	0	2
O=C(COC(=O)c1ccccc1-n1cnnn1)c1ccc(F)cc1	-13	-53*	-145	-57	-100	x
COC(=O)CC(c1ccc(C(C)C)cc1)n1cccc1 (stereo not given)	-16	15	8	3	7	9
O=C(O)c1cccc(N/N=C/c2ccc(OC(F)(F)F)cc2)c1	-9	-56*	9	-59	-216	-11
Cc1ccc(CCNC(=O)C2CCN(S(=O)(=O)c3ccc4c(c3)NC(=O)CO4)CC2)cc1	-3	35	27	68*	16	-10
COC(=O)Cn1c(=O)c2c(nc3n2CC(C)CN3CCc2ccccc2)n(C)c1=O (stereo not given)	-6	18	-4	63*	-4	3
CCn1c(C)nc2cc(C(=O)NNC(=S)Nc3ccc(Cl)cc3)ccc21	2	9	-8	3	-6	-4
C=CCSC1=C(C#N)C(c2cccc(OC)c2)CC(=O)N1 (stereo not given)	8	8	1	51*	15	-3
COc1cc2c(cc1OC)C(c1cccs1)N(C(=O)C(C)C)CC2 (stereo not given)	-1	-2	-3	-5	1	18*
CCC(=O)Nc1cc(-c2nn(C)c(=O)c3ccccc23)ccc1N1CCOCC1	-4	7	6	15	27	-2
CC(=O)c1ccc(N=Nc2ccc(N(C)C)cc2)cc1	14	-14	-80	-17	-182	2
CCOC(=O)c1cnc(SCCc2ccccc2)nc1N	-1	54	-103	88*	-152	19
Cn1c(SCC(=O)NCC2CCCO2)ncc(C(=O)Nc2ccc(F)cc2)c1=O (stereo not given)	-6	70	-4	67*	13	x
Clc1ccc(C[n+]2cc(-c3ccccc3)n3c2CCC3)cc1Cl	59*	-5	-4	-25	-26	5
O=C(N/N=C\c1ccccc1F)c1ccc(-c2ccccc2)cc1	x	x	-28	x	-32	-22
O=C(NCC(=O)N1CCN(c2ccccc2O)CC1)c1ccccc1	-1	10	-46	0	-1	-11
CCOC(=O)/C(C#N)=C\c1cccnc1	-4	1	4	5	23	2
CC(C(=O)Nc1cccnc1)c1ccc([N+](=O)[O-])cc1 (stereo not given)	2	-8	-4	-9	-8	1
